ChEMBL document CHEMBL4354876, “A Selective Modulator of Peroxisome Proliferator-Activated Receptor γ with an Unprecedented Binding Mode” (J Med Chem, 2020)
Calls of active or inactive are those of the source. The calls are words filed in the database; no cut-off is given here.

Key:
[1] = Partial agonist activity at recombinant PPARgamma LBD/N-terminal GFP-fused RXRalpha mutant LBD (unknown origin) assessed as increase in biotinylated-CBP peptide recruitment measured after 2 hrs by HTRF assay; parameters: species or system Homo sapiens
Summary of the method: (§1)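 Cell-free HTRF assay of coactivator peptide recruitment (CBP or SRC-1) to the recombinant PPARγ:RXRα heterodimer.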

[2] = Partial agonist activity at recombinant PPARgamma LBD/N-terminal GFP-fused RXRalpha mutant LBD (unknown origin) assessed as increase in biotinylated-SRC1 peptide recruitment measured after 2 hrs by HTRF assay; parameters: species or system Homo sapiens; summary of the method: as §1
[3] = molecular target: T1, Peroxisome proliferator-activated receptor gamma (Homo sapiens) (UniProt P37231); experiment: Selective modulation of PPARgamma in human HepG2 cells assessed as induction of adiponectin mRNA expression at 1 uM measured after 12 hrs by qPCR analysis; assay type: cell-based
T1 sequence (whole entry): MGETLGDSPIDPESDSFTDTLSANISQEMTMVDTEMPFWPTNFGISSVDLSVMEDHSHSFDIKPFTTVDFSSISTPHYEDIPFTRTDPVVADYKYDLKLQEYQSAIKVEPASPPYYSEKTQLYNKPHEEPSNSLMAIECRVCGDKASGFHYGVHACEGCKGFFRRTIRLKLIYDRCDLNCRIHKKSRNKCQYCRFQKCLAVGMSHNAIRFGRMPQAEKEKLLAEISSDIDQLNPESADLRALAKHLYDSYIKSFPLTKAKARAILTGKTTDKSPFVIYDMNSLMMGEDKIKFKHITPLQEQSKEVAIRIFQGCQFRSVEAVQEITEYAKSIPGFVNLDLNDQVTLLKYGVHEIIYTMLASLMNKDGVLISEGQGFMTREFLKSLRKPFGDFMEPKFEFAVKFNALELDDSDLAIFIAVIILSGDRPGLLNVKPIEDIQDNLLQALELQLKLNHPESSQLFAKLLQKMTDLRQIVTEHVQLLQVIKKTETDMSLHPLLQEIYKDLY
Summary of the method: (§2)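 HepG2 cells were incubated with test compound at 1 µM. mRNA of the PPARγ target genes adiponectin and ANGPTL4 was quantified. Mean±S.E.M., n≥3.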

[4] = test system: NHDF; experiment: (§3) Induction of adipogenesis in NHDF assessed as reduction in fibroblast differentiation into matured adipocytes at 2 uM administered on day 3 of differentiation 1 and day 5 of differentiation 2 followed by media refreshment at 2 days interval up to 13 days and measured on day 14 by Oil red O staining based light microscopic analysis; assay type: cell-based; settings: human
Summary of the method: (§4)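 Primary human fibroblasts (NHDF) were differentiated to mature adipocytes and treated with ligand or DMSO; the test compound was used at 0.2, 2 and 20 µM and the reference at 2 µM. Lipid accumulation was read by Oil Red O staining, with four replicates.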

[5] = molecular target: T2, Peroxisome proliferator-activated receptor delta (Homo sapiens, UniProt Q03181); experiment: Partial agonist activity at Gal4-fused PPARdelta LBD (unknown origin) expressed in HEK293T cells after 14 to 16 hrs by dual-Glo luciferase assay; assay type: cell-based
T2 sequence (Q03181 whole entry): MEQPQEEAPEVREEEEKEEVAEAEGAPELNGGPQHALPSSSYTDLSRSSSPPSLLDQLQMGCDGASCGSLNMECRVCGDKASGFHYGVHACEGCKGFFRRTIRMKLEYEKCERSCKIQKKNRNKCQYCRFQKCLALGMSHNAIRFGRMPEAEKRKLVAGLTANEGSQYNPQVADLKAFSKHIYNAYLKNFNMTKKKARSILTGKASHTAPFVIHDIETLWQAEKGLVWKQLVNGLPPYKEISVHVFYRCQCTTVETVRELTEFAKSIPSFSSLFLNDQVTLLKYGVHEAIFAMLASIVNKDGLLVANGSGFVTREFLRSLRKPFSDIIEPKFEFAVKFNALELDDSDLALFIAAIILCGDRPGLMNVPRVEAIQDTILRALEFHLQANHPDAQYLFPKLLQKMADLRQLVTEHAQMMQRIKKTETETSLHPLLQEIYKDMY
Summary of the method: (§5)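 Gal4 hybrid reporter assay in transiently transfected HEK293T cells. Constructs fuse the yeast Gal4 DNA-binding domain to the human receptor LBD. Firefly luciferase is the reporter. Constitutive renilla luciferase monitors transfection efficiency and toxicity. EC50 and maximal relative activation are reported as mean±S.E.M., n≥3.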

[6] = molecular target: T3, Peroxisome proliferator-activated receptor alpha (Homo sapiens, UniProt Q07869); experiment: Partial agonist activity at Gal4-fused PPARalpha LBD (unknown origin) expressed in HEK293T cells after 14 to 16 hrs by dual-Glo luciferase assay; assay type: cell-based; summary of the method: as §5
T3 sequence (Q07869 whole entry): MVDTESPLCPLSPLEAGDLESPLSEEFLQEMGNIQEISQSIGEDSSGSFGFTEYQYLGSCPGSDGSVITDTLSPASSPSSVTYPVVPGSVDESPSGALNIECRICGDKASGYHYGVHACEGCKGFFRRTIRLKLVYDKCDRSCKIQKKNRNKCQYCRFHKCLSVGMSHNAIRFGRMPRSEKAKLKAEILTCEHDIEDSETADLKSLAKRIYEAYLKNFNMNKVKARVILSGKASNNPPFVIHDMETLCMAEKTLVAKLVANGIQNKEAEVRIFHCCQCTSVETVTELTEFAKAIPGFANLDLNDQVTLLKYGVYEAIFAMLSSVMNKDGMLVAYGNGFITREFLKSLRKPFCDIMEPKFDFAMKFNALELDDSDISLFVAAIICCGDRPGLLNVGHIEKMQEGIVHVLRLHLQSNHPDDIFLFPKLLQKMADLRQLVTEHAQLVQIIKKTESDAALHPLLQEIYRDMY

[7] = molecular target: T4, Peroxisome proliferator-activated receptor alpha (Homo sapiens) (UniProt Q07869); experiment: Partial agonist activity at Gal4-fused PPARalpha LBD (unknown origin) expressed in HEK293T cells after 14 to 16 hrs by dual-Glo luciferase assay relative to GW7647; assay type: cell-based; summary of the method: as §5
T4 sequence (whole entry): T3 sequence (Q07869 whole entry)

[8] = molecular target: T5, Peroxisome proliferator-activated receptor gamma (Homo sapiens, UniProt P37231); experiment: Partial agonist activity at Gal4-fused PPARgamma LBD (unknown origin) expressed in HEK293T cells after 14 to 16 hrs by dual-Glo luciferase assay; assay type: cell-based; summary of the method: as §5
T5 sequence (P37231 whole entry): T1 sequence (whole entry)

[9] = molecular target: T1, Peroxisome proliferator-activated receptor gamma (Homo sapiens); experiment: Partial agonist activity at Gal4-fused PPARgamma LBD (unknown origin) expressed in HEK293T cells after 14 to 16 hrs by dual-Glo luciferase assay relative to pioglitazone; assay type: cell-based; summary of the method: as §5
[10] = molecular target: T6, Peroxisome proliferator-activated receptor delta (Homo sapiens) (UniProt Q03181); experiment: Partial agonist activity at Gal4-fused PPARdelta LBD (unknown origin) expressed in HEK293T cells after 14 to 16 hrs by dual-Glo luciferase assay relative to L165041; assay type: cell-based; summary of the method: as §5
T6 sequence (whole entry): T2 sequence (Q03181 whole entry)

[11] = molecular target: Retinoic acid receptor (Homo sapiens) (UniProt P13631+P10826+P10276); experiment: Agonist activity at RAR (unknown origin) at 10 uM; assay type: protein assay
[12] = molecular target: Liver X receptor (Homo sapiens) (UniProt Q13133+P55055); experiment: Agonist activity at LXR (unknown origin) at 10 uM; assay type: protein assay
[13] = molecular target: T7, Bile acid receptor (Homo sapiens) (UniProt Q96RI1); experiment: Agonist activity at FXR (unknown origin) at 10 uM
T7 sequence (whole entry): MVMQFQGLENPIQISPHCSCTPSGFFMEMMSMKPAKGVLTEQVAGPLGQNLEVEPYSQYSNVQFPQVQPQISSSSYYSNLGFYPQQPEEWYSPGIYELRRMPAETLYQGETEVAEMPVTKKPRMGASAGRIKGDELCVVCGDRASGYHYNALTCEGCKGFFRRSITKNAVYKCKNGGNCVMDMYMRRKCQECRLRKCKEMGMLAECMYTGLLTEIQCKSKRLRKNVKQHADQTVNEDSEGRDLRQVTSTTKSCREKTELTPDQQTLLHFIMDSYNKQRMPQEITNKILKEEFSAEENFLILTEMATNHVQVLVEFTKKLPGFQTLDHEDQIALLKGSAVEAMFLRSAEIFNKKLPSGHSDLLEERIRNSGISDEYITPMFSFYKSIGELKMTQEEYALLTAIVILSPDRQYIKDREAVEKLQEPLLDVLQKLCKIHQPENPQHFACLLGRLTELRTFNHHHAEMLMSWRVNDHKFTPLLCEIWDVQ

[14] = molecular target: Retinoid X receptor (Homo sapiens) (UniProt P28702+P48443+P19793); experiment: Agonist activity at RXR (unknown origin) at 10 uM; assay type: protein assay
[15] = Stability in Sprague-Dawley rat liver microsomes assessed as parent compound remaining at 10 uM after 60 mins by HPLC analysis; assay type: ADME, Microsome; settings: read-out: Stability
Summary of the method: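 Incubation with rat liver microsomes, measuring compound remaining after 60 minutes.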

[16] = molecular target: T5, Peroxisome proliferator-activated receptor gamma; experiment: Partial agonist activity at recombinant N-terminal GFP-fused PPARgamma LBD (unknown origin) assessed as increase in biotinylated-CBP peptide recruitment measured after 2 hrs by HTRF assay
Summary of the method: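 Cell-free HTRF assay of CBP coactivator recruitment to recombinant PPARγ protein.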

[17] = molecular target: T5, Peroxisome proliferator-activated receptor gamma; experiment: Partial agonist activity at recombinant N-terminal GFP-fused PPARgamma LBD (unknown origin) assessed as increase in biotinylated-SRC1 peptide recruitment measured after 2 hrs by HTRF assay
[18] = molecular target: T5, Peroxisome proliferator-activated receptor gamma; experiment: Selective modulation of PPARgamma in human HepG2 cells assessed as induction of ANGPTL4 mRNA expression at 1 uM measured after 12 hrs by qPCR analysis; assay type: cell-based; settings: hepg2, 12 h; summary of the method: as §2
[19] = test system: NHDF; experiment: as §3, with “adipocytes at 0.2 to 20 uM administered” for “adipocytes at 2 uM administered”; assay type: cell-based; settings: human; summary of the method: as §4

Chain of Retinoid X receptor (Homo sapiens) (P19793 whole entry, looked up): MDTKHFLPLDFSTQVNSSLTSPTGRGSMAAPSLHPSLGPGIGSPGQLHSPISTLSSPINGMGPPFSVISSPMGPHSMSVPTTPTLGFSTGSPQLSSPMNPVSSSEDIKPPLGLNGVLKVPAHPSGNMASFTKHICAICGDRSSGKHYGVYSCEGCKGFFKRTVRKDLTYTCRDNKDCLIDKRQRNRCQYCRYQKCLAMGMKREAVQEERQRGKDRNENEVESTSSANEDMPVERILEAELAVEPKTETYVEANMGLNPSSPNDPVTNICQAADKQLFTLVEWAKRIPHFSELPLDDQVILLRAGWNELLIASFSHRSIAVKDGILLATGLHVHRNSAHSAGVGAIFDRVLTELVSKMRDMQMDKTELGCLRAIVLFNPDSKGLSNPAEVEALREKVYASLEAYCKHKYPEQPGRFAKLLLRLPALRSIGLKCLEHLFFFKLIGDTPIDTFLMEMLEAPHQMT
Chain of Retinoid X receptor (Homo sapiens) (P28702 whole entry, looked up): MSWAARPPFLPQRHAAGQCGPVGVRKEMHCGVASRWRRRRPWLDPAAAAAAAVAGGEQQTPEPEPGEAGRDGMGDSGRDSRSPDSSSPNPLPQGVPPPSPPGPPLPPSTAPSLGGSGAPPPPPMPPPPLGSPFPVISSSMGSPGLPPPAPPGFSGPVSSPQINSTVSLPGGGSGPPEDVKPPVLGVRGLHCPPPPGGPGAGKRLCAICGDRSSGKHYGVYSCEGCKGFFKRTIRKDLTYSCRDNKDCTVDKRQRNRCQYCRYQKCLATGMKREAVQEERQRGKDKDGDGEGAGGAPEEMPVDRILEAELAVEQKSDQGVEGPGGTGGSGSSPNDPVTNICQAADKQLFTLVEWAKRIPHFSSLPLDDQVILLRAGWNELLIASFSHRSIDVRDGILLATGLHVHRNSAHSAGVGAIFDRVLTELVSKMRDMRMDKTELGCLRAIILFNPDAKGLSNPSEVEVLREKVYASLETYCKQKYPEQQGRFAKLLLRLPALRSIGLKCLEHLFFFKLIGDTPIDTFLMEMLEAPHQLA
Chain of Retinoid X receptor (Homo sapiens) (P48443 whole entry, looked up): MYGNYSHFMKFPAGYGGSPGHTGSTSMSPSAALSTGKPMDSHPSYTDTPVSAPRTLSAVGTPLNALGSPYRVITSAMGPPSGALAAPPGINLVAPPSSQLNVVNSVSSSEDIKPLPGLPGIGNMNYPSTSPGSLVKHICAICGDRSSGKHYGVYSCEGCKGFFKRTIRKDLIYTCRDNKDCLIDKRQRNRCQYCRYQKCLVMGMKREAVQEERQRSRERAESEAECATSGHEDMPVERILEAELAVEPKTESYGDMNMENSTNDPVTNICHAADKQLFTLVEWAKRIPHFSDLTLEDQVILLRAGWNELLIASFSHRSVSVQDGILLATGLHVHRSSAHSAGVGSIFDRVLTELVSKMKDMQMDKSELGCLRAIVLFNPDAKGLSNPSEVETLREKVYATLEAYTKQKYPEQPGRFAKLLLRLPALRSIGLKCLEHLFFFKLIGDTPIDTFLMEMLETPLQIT
Chain of Retinoic acid receptor (Homo sapiens) (P10276 whole entry, looked up): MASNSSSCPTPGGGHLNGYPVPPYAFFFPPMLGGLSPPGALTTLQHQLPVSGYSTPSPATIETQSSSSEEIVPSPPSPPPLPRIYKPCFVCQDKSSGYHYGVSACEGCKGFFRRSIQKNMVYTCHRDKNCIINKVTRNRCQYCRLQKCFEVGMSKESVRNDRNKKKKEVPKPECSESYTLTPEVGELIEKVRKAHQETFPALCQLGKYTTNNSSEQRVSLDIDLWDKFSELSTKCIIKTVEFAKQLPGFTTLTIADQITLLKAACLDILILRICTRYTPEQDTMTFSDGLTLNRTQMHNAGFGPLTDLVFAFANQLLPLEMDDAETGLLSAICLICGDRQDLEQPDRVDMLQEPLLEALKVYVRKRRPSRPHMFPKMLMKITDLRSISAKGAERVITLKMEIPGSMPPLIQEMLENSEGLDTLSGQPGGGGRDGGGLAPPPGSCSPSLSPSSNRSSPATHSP
Chain of Retinoic acid receptor (Homo sapiens) (P10826 whole entry, looked up): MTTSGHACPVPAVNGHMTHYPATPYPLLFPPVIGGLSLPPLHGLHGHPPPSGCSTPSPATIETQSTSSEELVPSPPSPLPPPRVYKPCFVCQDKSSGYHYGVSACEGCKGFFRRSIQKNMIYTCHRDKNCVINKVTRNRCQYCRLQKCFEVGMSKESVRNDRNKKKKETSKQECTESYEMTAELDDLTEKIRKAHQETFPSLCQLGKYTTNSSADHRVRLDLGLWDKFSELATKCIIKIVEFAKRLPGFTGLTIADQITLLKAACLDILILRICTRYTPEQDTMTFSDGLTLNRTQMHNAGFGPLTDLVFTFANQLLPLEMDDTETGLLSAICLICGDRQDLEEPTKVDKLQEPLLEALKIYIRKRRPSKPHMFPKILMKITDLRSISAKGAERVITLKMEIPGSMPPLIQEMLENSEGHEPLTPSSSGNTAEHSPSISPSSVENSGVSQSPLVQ
Chain of Retinoic acid receptor (Homo sapiens) (P13631 whole entry, looked up): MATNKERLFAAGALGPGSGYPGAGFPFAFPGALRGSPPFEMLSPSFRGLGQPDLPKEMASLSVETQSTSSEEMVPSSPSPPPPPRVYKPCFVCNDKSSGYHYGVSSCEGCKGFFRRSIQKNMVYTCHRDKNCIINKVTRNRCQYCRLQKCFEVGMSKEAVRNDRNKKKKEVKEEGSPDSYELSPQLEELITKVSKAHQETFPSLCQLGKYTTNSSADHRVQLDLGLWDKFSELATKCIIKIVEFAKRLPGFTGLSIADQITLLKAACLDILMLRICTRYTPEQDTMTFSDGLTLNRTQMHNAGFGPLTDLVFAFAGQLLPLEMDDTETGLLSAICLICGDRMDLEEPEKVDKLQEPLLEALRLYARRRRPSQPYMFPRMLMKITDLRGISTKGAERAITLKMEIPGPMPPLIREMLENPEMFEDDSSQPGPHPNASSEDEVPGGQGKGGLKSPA

EC50 [1]	EC50 [2]	Activity [3]	EC50 [5]	EC50 [6]	max activation [7]	EC50 [8]	max activation [9]	max activation [10]	Activity [11]	Activity [12]	Activity [13]	Activity [14]	remaining at 1 h, 10 µM [15]	EC50 [16]	EC50 [17]	Compound	Activity [4]	Activity [18]	Activity [19]
121 nM	116 nM	Active	–	–	–	–	–	–	–	–	–	–	–	–	–	CN(CCOc1ccc(CC2SC(=O)NC2=O)cc1)c1ccccn1 (configuration not stated) [ROSIGLITAZONE]	Toxic	–	–
437 nM	887 nM	Active	400 nM	500 nM	29%	2.2 nM	67%	12%	inactive	inactive	inactive	inactive	80%	197 nM	107 nM	CCCCCCC(Sc1nc2ccc(NS(=O)(=O)c3ccc(Cl)cc3Cl)cc2s1)C(=O)O (configuration not stated)	–	Not Active	Non-Toxic
